# Data as given in the M2OR odorant receptor database.
# Target: T1, OR2M7 (Homo sapiens) (UniProt Q8NG81)
# T1 sequence (whole entry): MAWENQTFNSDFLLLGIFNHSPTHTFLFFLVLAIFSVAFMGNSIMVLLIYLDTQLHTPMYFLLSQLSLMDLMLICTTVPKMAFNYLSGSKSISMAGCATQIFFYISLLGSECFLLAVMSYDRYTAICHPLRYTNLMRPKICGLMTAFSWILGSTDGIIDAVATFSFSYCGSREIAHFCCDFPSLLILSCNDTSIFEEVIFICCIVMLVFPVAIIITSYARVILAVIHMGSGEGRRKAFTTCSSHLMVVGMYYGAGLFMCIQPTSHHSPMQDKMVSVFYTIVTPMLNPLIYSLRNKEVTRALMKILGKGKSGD
# Conditions: stereoisomer not certain
# In short: (§1)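 Each receptor–molecule pair is labelled responsive or non-responsive (inactive) according to whether the original authors judged the measured signal statistically different from baseline. The data were taken from the main text and supplementary material of published papers and checked for typos and inconsistencies. Assay methods differed by source, with transient luciferase assays in mammalian cell lines being common.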
# 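Also: active if original authors judged signal statistically different from baseline.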
row,SMILES,odorant receptor agonist call
1,CC(=O)OCc1ccccc1,inactive
2,CC1CCCCCCCCCCCCC(=O)C1 (stereo not drawn),inactive
3,CCCCCCC=CCCC=O,inactive
4,CCCC(S)CCOC(C)=O (stereo not drawn),inactive

# Target: T2, OR2S2 (Homo sapiens) (UniProt Q9NQN1)
# T2 sequence (whole entry): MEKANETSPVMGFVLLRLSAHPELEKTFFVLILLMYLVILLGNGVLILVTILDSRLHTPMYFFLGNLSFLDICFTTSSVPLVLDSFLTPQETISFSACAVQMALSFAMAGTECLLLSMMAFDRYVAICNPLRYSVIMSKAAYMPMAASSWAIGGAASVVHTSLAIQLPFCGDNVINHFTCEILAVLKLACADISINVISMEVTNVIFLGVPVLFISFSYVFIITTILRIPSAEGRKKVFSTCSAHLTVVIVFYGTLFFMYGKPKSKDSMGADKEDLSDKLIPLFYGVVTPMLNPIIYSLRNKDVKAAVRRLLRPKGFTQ
# Conditions: stereoisomer not certain
# In short: as §1
row,SMILES,odorant receptor agonist call
1,CC1CCCCCCCCCCCCC(=O)C1 (stereo not drawn),inactive
2,CCCCCCC=CCCC=O,inactive
3,CCCC(S)CCOC(C)=O (stereo not drawn),inactive

# Target: T3, OR2T1 (Homo sapiens) (UniProt O43869)
# T3 sequence (whole entry): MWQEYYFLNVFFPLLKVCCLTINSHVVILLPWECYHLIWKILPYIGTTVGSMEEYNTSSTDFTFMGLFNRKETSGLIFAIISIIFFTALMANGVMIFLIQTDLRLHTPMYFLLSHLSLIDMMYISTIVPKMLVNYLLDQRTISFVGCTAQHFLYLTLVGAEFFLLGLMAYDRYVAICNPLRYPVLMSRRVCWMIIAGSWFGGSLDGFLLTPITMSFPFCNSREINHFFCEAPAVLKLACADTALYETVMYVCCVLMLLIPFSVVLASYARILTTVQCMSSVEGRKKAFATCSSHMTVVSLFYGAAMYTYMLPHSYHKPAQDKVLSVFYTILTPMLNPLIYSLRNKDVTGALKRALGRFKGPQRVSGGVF
# Conditions: stereoisomer not certain
# In short: as §1
row,SMILES,odorant receptor agonist call
1,CC1CCCCCCCCCCCCC(=O)C1 (stereo not drawn),inactive
2,CCCCCCC=CCCC=O,inactive
3,CCCC(S)CCOC(C)=O (stereo not drawn),inactive

# Target: T4, OR2T10 (Homo sapiens) (UniProt Q8NGZ9)
# T4 sequence (whole entry): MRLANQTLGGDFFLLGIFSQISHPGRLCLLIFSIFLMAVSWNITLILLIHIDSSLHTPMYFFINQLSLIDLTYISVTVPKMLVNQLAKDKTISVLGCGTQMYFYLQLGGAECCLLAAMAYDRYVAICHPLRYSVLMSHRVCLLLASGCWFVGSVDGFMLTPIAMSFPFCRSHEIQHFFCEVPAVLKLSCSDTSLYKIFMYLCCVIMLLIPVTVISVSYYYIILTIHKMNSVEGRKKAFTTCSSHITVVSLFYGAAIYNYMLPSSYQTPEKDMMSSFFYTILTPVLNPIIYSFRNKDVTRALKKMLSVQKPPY
# Conditions: stereoisomer not certain
# In short: as §1
row,SMILES,odorant receptor agonist call
1,CC(=O)OCc1ccccc1,inactive
2,CCCC(C)C(=O)OCC (stereo not drawn),inactive
3,CC1CCCCCCCCCCCCC(=O)C1 (stereo not drawn),inactive
4,CC(CC=O)c1ccc(C(C)(C)C)cc1 (stereo not drawn),inactive
5,CC(C)(C)C1CCCCC1OCCCCO (stereo not drawn),inactive
6,CCCCCCC=CCCC=O,inactive
7,CCOC(=O)CC1(C)OCCO1,inactive
8,CC(C)CCCC(C)(C)O,inactive
9,C=CCOC(=O)COCCC(C)C,inactive
10,CCCC(S)CCOC(C)=O (stereo not drawn),inactive
11,COc1ccc(C)cc1,inactive
12,CC(=O)C=CC1=C(C)CCCC1(C)C,inactive
13,OCc1ccccc1,inactive
14,Cc1occc(=O)c1OC(=O)C(C)C,active
15,C=CC(C)(CCC=C(C)C)OC(C)=O (stereo not drawn),inactive
16,CCCCCC1COCCC1OC(C)=O (stereo not drawn),inactive
17,CCCCC1CCC(=O)O1 (stereo not drawn),inactive
18,COC1CC2CC1C1CC(C=O)CC21 (stereo not drawn),inactive
19,CCC(=O)C=CC1C(C)=CCCC1(C)C (stereo not drawn),inactive
20,CC1CC(C)(c2ccccc2)CO1 (stereo not drawn),inactive
21,CCCCCC1C(=O)CCC1CC(=O)OC (stereo not drawn),inactive
22,CC1=CCC2CC1C2(C)C (stereo not drawn),inactive
23,CC(C)=CCCC(C)CC=O (stereo not drawn),inactive
24,Cc1ccc(C(C)C)cc1O,inactive
25,CCCCCCCCC(OC(C)=O)OC(C)=O,inactive
26,CCc1ccc(CC(C)(C)C=O)cc1,inactive
27,C=CC(C)(O)CCC=C(C)CCC=C(C)C (stereo not drawn),inactive
28,CCC=C(C)C(O)CCCCC (stereo not drawn),inactive
